Reference: paper PMC3775155 (Clinical Drug Investigation, 2013)
Several values for one entry are separate records, joined by “and”; a condition that tells them apart may be missing. Equal values may be shown once. Read-outs that look alike come from different tables or passages of the source.

Tests used:
[1] = format: in vivo, human; details: for AUC / Cmax: female, human, plasma, oral; for AUC: AUC24, least-squares mean, day 21; for Cmax: least-squares mean; for AUC24 ratio (test/reference) / Cmax ratio (test/reference): with vortioxetine vs alone
[2] = Nonclinical pharmacology study: blood–brain barrier penetration; details: based on a nonclinical pharmacology study, unpublished results
[3] = Plasma metabolic ratio of metabolite; format: in vivo; details: minor hydroxyl metabolite of vortioxetine
[4] = multiple daily doses of vortioxetine 10 mg; CYP2D6 probe; cited from earlier work
[5] = cited from earlier work
[6] = format: in vivo, human
Outline: (§1)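 Open-label, randomized, 1-sequence design in healthy adults aged 18–55 y with BMI 19–30 kg/m2 (N = 36 across two arms). Test compound given as a single 10 mg dose on day 1, then a 14-day washout. The azole antifungal (CYP3A/P-gp inhibitor) was given at 400 mg once daily on days 15–21, with test compound 10 mg on day 21. EDTA plasma was sampled predose and 1–120 h postdose on days 1 and 21. Analysis used SPE and HPLC. Noncompartmental AUClast, AUC∞ and Cmax were derived. A mixed-effects model (treatment fixed, subject random) gave back-transformed LS-mean ratios with 90% CI.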

[7] = format: in vivo, human; remark: listed apart in the source
Outline: as §1, with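 “antifungal” for “antifungal (CYP3A/P-gp inhibitor)”, “200” for “400”, “was applied, and” for “gave”, “CI are reported.” for “CI.”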

[8] = Adverse events in the bupropion study; format: in vivo, human; details: monotherapy period, days 1–14, n = 30
[9] = test system: CYP2B6; assay: In vitro CYP inhibition; format: in vitro ADME
[10] = biological target: P-glycoprotein (P-gp) (Homo sapiens, UniProt P08183); assay: In vitro P-gp net efflux ratio; format: in vitro ADME; details: compared with digoxin; unpublished results
Sequence of P-glycoprotein (P-gp) (P08183 whole entry): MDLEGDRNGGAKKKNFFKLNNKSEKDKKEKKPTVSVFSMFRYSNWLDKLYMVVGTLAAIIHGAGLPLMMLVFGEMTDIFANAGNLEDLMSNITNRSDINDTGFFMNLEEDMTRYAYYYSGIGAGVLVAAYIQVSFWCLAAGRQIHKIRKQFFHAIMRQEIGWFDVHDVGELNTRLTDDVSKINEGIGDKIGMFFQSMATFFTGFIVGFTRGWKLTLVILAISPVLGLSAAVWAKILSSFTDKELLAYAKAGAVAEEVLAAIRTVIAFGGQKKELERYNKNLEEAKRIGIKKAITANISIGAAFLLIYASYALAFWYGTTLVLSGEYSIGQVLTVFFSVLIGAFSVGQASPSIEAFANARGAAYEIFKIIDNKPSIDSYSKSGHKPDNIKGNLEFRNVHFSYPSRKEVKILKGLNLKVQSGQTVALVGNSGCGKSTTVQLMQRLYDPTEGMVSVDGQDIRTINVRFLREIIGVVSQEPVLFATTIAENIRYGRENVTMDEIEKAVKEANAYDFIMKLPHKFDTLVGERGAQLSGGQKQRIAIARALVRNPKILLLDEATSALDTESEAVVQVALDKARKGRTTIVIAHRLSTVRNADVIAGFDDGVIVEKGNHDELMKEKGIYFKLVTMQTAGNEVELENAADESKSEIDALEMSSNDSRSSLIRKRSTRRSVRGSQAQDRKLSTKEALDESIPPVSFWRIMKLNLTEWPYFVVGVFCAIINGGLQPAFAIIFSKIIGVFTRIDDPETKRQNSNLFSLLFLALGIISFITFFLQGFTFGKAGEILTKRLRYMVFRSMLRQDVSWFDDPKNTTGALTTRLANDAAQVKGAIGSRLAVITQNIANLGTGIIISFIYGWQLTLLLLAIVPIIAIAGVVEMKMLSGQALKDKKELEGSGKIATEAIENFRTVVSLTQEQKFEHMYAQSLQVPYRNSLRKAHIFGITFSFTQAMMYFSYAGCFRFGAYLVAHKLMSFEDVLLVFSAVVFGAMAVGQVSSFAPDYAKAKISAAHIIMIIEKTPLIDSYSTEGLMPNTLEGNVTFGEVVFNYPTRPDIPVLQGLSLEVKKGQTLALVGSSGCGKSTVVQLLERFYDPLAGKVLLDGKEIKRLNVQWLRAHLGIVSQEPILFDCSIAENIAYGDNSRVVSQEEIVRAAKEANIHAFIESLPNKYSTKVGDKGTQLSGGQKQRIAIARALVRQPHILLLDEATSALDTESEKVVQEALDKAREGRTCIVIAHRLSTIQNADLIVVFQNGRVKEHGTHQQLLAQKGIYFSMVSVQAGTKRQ

[11] = test system: CYP1A2; assay: In vitro CYP inhibition; format: in vitro ADME
[12] = cited from earlier work; remark: listed apart in the source
[13] = format: in vivo, human; remark: listed apart in the source
[14] = test system: CYP2C19; assay: In vitro CYP inhibition; format: in vitro ADME
[15] = test system: CYP2D6; assay: In vitro CYP inhibition; format: in vitro ADME
[16] = test system: CYP2C8; assay: In vitro CYP inhibition; format: in vitro ADME
[17] = test system: CYP2E1; assay: In vitro CYP inhibition; format: in vitro ADME
[18] = format: in vivo, human; remark: listed apart in the source
[19] = test system: CYP2C9; assay: In vitro CYP inhibition; format: in vitro ADME
[20] = format: in vivo, human; remark: listed apart in the source
[21] = test system: CYP2A6; assay: In vitro CYP inhibition; format: in vitro ADME
[22] = test system: CYP3A4/5; assay: In vitro CYP inhibition; format: in vitro ADME
[23] = format: in vivo, human; remark: listed apart in the source
[24] = format: in vivo, human; remark: listed apart in the source
[25] = Pharmacological activity of the major metabolite; details: major carboxylic acid metabolite
[26] = concomitant agent alone (reference): placebo + EE/L 30/150 μg for 21 days
[27] = vortioxetine 10 mg + EE/L 30/150 μg for 21 days (test)
[28] = co-administered with ketoconazole vs vortioxetine alone
[29] = co-administered with fluconazole vs vortioxetine alone
[30] = co-administered with rifampicin vs vortioxetine alone
[31] = co-administered with bupropion vs vortioxetine alone
[32] = omeprazole 40 mg single dose + vortioxetine 10 mg at steady state (test), day 16
[33] = omeprazole 40 mg single dose alone (reference), day 1

## C#C[C@]1(O)CC[C@H]2[C@@H]3CCc4cc(O)ccc4[C@H]3CC[C@@]21C [Ethinyl estradiol, ethinyl estradiol]
[1]; [26]
  AUC: 0.857 ng·h/mL
[1]; [27]
  AUC: 0.85 ng·h/mL
  Cmax: 0.0816 ng/mL
[1]
  AUC24 ratio (test/reference): 99.19%
  Cmax ratio (test/reference): 93.87%

## Cc1ccc(Sc2cc(O)ccc2N2CCNCC2)c(C)c1 [Lu AA39835]
[2]
  penetration of the blood–brain barrier: not expected to penetrate the blood–brain barrier
[3]
  plasma metabolic ratio: ≤ 4%

## COc1ccc2c(c1)[C@]13CCCC[C@@H]1[C@H](C2)N(C)CC3 [dextromethorphan]
[4]
  decrease in plasma exposure of probe substrate by vortioxetine: up to 24%

## Br.Cc1ccc(Sc2ccccc2N2CCNCC2)c(C)c1 [Vortioxetine, 1-[2-(2,4-dimethylphenylsulfanyl)-phenyl]-piperazine-hydrobromide]
[5]
  drug-related material excreted in the feces: one-third
[5]; primarily as Lu AA34443 and its glucuronide
  drug-related material excreted in the urine: two-thirds
[6]; [28]
  increase in vortioxetine AUC: 30%
  increase in vortioxetine Cmax: 26%
[6]; human, plasma, 10 mg
  AUC(0-t): 262 ng·h/mL
  Cmax: 4.92 ng/mL
[6]; with ketoconazole vs alone
  AUClast ratio (test/reference): 130.48%
  Cmax ratio (test/reference): 125.73%
[7]; [29]
  increase in vortioxetine AUC: 46%
  increase in vortioxetine Cmax: 15%
[7]; human, plasma, 10 mg
  AUC(0-t): 222 ng·h/mL
  Cmax: 4.52 ng/mL
[7]; with fluconazole vs alone
  AUClast ratio (test/reference): 146.17%
  Cmax ratio (test/reference): 114.64%
[8]
  Abnormal dreams: 2 (6.7) number of subjects (%)
  Agitation: 0 number of subjects (%)
  Anxiety: 0 number of subjects (%)
  Constipation: 3 (10.0) number of subjects (%)
  Dizziness: 1 (3.3) number of subjects (%)
  Dyspepsia: 1 (3.3) number of subjects (%)
  Fatigue: 1 (3.3) number of subjects (%)
  Headache: 4 (13.3) number of subjects (%)
  Hyperhidrosis: 0 number of subjects (%)
  Insomnia: 1 (3.3) number of subjects (%)
  Nausea: 9 (30.0) number of subjects (%)
  Oropharyngeal pain: 0 number of subjects (%)
  Palpitations: 2 (6.7) number of subjects (%)
  Somnolence: 0 number of subjects (%)
  Tremor: 0 number of subjects (%)
  URTI (upper respiratory tract infection): 0 number of subjects (%)
  Vertigo: 0 number of subjects (%)
  Vomiting: 3 (10.0) number of subjects (%)
[9]
  inhibitory concentration/inhibition constant ratio ([I]/Ki): ≤ 0.024
[10]
  in vitro net efflux ratio (P-gp substrate): much lower than that of the P-gp substrate digoxin
[11]
  inhibitory concentration/inhibition constant ratio ([I]/Ki): ≤ 0.024
[12]
  elimination half-life: 57 h
  steady-state volume of distribution: approximately 2600 L
[12]; independent of food
  oral bioavailability: 75%
[13]; [30]
  decrease in vortioxetine AUC (exposure): 72% and 72 to 77%
  decrease in vortioxetine Cmax: 51%
[13]; human, plasma, 20 mg
  AUC(0-t): 438 ng·h/mL
  Cmax: 8.92 ng/mL
[13]; with rifampicin vs alone
  AUClast ratio (test/reference): 27.74%
  Cmax ratio (test/reference): 49.11%
[14]
  inhibitory concentration/inhibition constant ratio ([I]/Ki): ≤ 0.024
[15]
  inhibitory concentration/inhibition constant ratio ([I]/Ki): ≤ 0.024
[16]
  inhibitory concentration/inhibition constant ratio ([I]/Ki): ≤ 0.024
[17]
  inhibitory concentration/inhibition constant ratio ([I]/Ki): ≤ 0.024
[18]; bupropion added to vortioxetine
  increase in exposure of vortioxetine: approximately 100%
[18]; [31]
  increase in vortioxetine AUC: 128%
  increase in vortioxetine Cmax: 114%
[18]; human, plasma, 10 mg
  AUC: 308 ng·h/mL
  Cmax: 15.9 ng/mL
[18]; with bupropion vs alone
  AUC24 ratio (test/reference): 228.30%
  Cmax ratio (test/reference): 213.57%
[19]
  inhibitory concentration/inhibition constant ratio ([I]/Ki): ≤ 0.024
[20]; human, plasma, 10 mg
  AUC: 243 ng·h/mL
  Cmax: 13.8 ng/mL
[20]; with omeprazole vs alone
  AUC24 ratio (test/reference): 105.5%
  Cmax ratio (test/reference): 100.5%
[21]
  inhibitory concentration/inhibition constant ratio ([I]/Ki): ≤ 0.024
[22]
  inhibitory concentration/inhibition constant ratio ([I]/Ki): ≤ 0.024

## C#C[C@]1(O)CC[C@H]2[C@@H]3CCC4=CC(=O)CC[C@@H]4[C@H]3CC[C@@]21CC [Levonorgestrel, levonorgestrel]
[1]; [26]
  AUC: 86.8 ng·h/mL
  Cmax: 6.76 ng/mL
[1]; [27]
  Cmax: 7.23 ng/mL
[1]
  AUC24 ratio (test/reference): 102.07%
  Cmax ratio (test/reference): 107.06%

## COc1ccc2nc([S+]([O-])Cc3ncc(CO)c(OC)c3C)[nH]c2c1 (centres unmarked) [5′-Hydroxyomeprazole, 5′-hydroxyomeprazole]
[23]; [32]
  AUC∞, least-squares mean: 976 ng·h/mL
  Cmax, least-squares mean: 411 ng/mL
[23]; [33]
  AUC∞, least-squares mean: 997 ng·h/mL
  Cmax, least-squares mean: 392 ng/mL
[23]; with vortioxetine vs alone
  AUC∞ ratio (test/reference): 97.9%
  Cmax ratio (test/reference): 104%

## CC(NC(C)(C)C)C(=O)c1cccc(Cl)c1 (centres unmarked) [Bupropion, bupropion]
[24]; bupropion with vs without vortioxetine
  Cmax greater when given with vortioxetine than without: 18%
[24]; human, plasma, 150 mg
  AUC: 791 ng·h/mL
[24]; vortioxetine 10 mg once daily + bupropion 150 mg twice daily (test), day 28
  Cmax, least-squares mean: 177 ng/mL
[24]; with vortioxetine vs alone
  AUC24 ratio (test/reference): 99.22%
  Cmax ratio (test/reference): 117.98%
[8]
  Abnormal dreams: 0 number of subjects (%)
  Agitation: 0 number of subjects (%)
  Anxiety: 0 number of subjects (%)
  Any adverse event: 19 (63.3) number of subjects (%)
  Constipation: 0 number of subjects (%)
  Dizziness: 3 (10.0) number of subjects (%)
  Dyspepsia: 2 (6.7) number of subjects (%)
  Fatigue: 0 number of subjects (%)
  Headache: 10 (33.3) number of subjects (%)
  Hyperhidrosis: 1 (3.3) number of subjects (%)
  Insomnia: 1 (3.3) number of subjects (%)
  Nausea: 5 (16.7) number of subjects (%)
  Oropharyngeal pain: 0 number of subjects (%)
  Palpitations: 2 (6.7) number of subjects (%)
  Somnolence: 3 (10.0) number of subjects (%)
  Tremor: 1 (3.3) number of subjects (%)
  URTI (upper respiratory tract infection): 3 (10.0) number of subjects (%)
  Vertigo: 1 (3.3) number of subjects (%)
  Vomiting: 2 (6.7) number of subjects (%)

## COc1ccc2[nH]c([S+]([O-])Cc3ncc(C)c(OC)c3C)nc2c1 (centres unmarked) [Omeprazole, omeprazole]
[23]; human, plasma, 40 mg
  AUC(0-inf): 1110 ng·h/mL
  Cmax: 550 ng/mL
[23]; omeprazole with vs without vortioxetine
  Cmax greater when given with vortioxetine than without: 11%
[23]; with vortioxetine vs alone
  Cmax ratio (test/reference): 111%

## Cc1cc(C(=O)O)ccc1Sc1ccccc1N1CCNCC1 [Lu AA34443]
[25]
  pharmacological activity: pharmacologically inactive
